According to ChEMBL document CHEMBL1130029 (J Med Chem, 1997):
Several values for one entry are separate records, joined by “and”; a condition that tells them apart may be missing. Equal values may be shown once.

Key:
[1] = Oral bioavailability in Rhesus monkey (dose 16 mg/kg); assay type: ADME, organism-based, Macaca mulatta; settings: in vivo
Summary of the method: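 Two female and two male rhesus monkeys were dosed orally (16 mg/kg) and then iv (1 mg/kg) after a 2-week washout. Plasma was sampled from 1 min to 8 h, extracted liquid-liquid into benzene or cyclohexane, and quantified by reverse-phase HPLC (detection limit 10 ng/mL). AUC was calculated by the trapezoidal rule, and bioavailability = (AUCpo/dose)/(AUCiv/dose) × 100.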

Human rhinovirus sp. [2] = experiment: Compound was tested for resistance (survivors(%)) by extended cycle replication assay conducted in 1 ug/mL Enviroxime. wild type; assay type: functional
Summary of the method: (§1)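 Values are expressed relative to a no-drug control. Mutants of rhinovirus 14 were isolated, sequenced and assayed for resistance by earlier-reported procedures.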

Human rhinovirus sp. [3] = experiment: Compound was tested for resistance (survivors(%)) by extended cycle replication assay conducted in 1 ug/mL Enviroxime.(3A amino acid substitution Ile 77 to Val).; assay type: functional; summary of the method: as §1
Human rhinovirus sp. [4] = experiment: Compound was tested for resistance (survivors(%)) by extended cycle replication assay conducted in 1 ug/mL Enviroxime.(3A amino acid substitution Met 54 to Ile); assay type: functional; summary of the method: as §1
Monkey = experiment: In vitro hepatic microsomal metabolism in monkey; assay type: functional; settings: Cercopithecidae, Liver
Summary of the method: (§2)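 Microsomes from F344 rat, beagle dog, cynomolgus monkey or pooled human were incubated at 37 °C in a shaking bath. The oxidative arm used pH 7.4 Tris with NADPH and was run 3 h. The glucuronidation arm used pH 7.4 Tris-Brij with MgCl2 and UDPGA and was run 1 h. Compound was added from an acetone stock. Reactions were stopped with chilled acetonitrile, and unincubated controls were compared. Remaining parent was measured by HPLC.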

Rattus norvegicus [5] = species: Rattus norvegicus; experiment: In vitro hepatic microsomal metabolism in rat; assay type: functional; settings: Liver; summary of the method: as §2
Human rhinovirus sp. [6] = experiment: Compound was tested for resistance (survivors(%)) by extended cycle replication assay conducted in 1 ug/mL Enviroxime.(3A amino acid substitution Ile 32 to Val); assay type: functional; summary of the method: as §1
rhinovirus B14 [7] = experiment: % survivors was determined against mutants of human rhinovirus 14 by extended cycle replication assay in 1 ug/mL enviroxime; assay type: functional; summary of the method: as §1
Homo sapiens = species: Homo sapiens; experiment: In vitro hepatic microsomal metabolism in human; assay type: functional; settings: Liver; summary of the method: as §2
Human rhinovirus sp. [8] = experiment: (§3) % survivors was determined against mutants of human rhinovirus 14 by extended cycle replication assay in 1 ug/mL enviroxime by different amino acid substitution; assay type: functional; summary of the method: as §1
rhinovirus B14 [9] = experiment: as §3; assay type: functional; summary of the method: as §1
Human rhinovirus sp. [10] = experiment: Compound was tested for resistance (survivors(%)) by extended cycle replication assay conducted in 1 ug/mL Enviroxime.(3A amino acid substitution Ile 42 to Val); assay type: functional; summary of the method: as §1
Canis familiaris = species: Canis familiaris; experiment: In vitro hepatic microsomal metabolism in dog; assay type: functional; settings: Canis lupus familiaris, Liver; summary of the method: as §2
Human rhinovirus sp. [11] = experiment: Compound was tested for resistance (survivors(%)) by extended cycle replication assay conducted in 1 ug/mL Enviroxime.(3A amino acid substitution Asp 28 to Tyr).; assay type: functional; summary of the method: as §1
Mus musculus [12] = species: Mus musculus; experiment: In vitro hepatic microsomal metabolism in mouse; assay type: functional; settings: Liver
Human rhinovirus sp. [13] = experiment: Compound was tested for resistance (survivors(%)) by extended cycle replication assay conducted in 1 ug/mL Enviroxime.(3A amino acid substitution Glu 34 to Val).; assay type: functional; summary of the method: as §1
Human rhinovirus sp. [14] = experiment: Compound was tested for resistance (survivors(%)) by extended cycle replication assay conducted in 1 ug/mL Enviroxime.(3A amino acid substitution Glu 51 to Val); assay type: functional; summary of the method: as §1
Human rhinovirus sp. [15] = experiment: Compound was tested for resistance (survivors(%)) by extended cycle replication assay conducted in 1 ug/mL Enviroxime.(3A amino acid substitution Gly 72 to Ser); assay type: functional; summary of the method: as §1
rhinovirus B14 [16] = experiment: % survivors was determined against mutants of human rhinovirus 14 by extended cycle replication assay in 1 ug/mL enviroxime by different amino acid substitution by different amino acid substitution; assay type: functional; summary of the method: as §1
Rhesus monkey [17] = experiment: In vivo plasma levels in Rhesus monkey was determined at a dose of 8 mg/kg administered orally; assay type: functional, organism-based; design: dose 8 mg/kg; settings: Cercopithecidae
Mus musculus [18] = species: Mus musculus; experiment: In vitro Hepatic microsomal metabolism in mouse; assay type: functional; settings: Liver
Rattus norvegicus [19] = species: Rattus norvegicus; experiment: In vitro hepatic microsomal metabolism in rat.; assay type: functional; settings: Liver; summary of the method: as §2
Rhesus monkey [20] = experiment: In vivo plasma levels in Rhesus monkey was determined at a dose of 8 mg/kg administered orally; none detected; assay type: functional, organism-based; design: dose 8 mg/kg; settings: Cercopithecidae

C#C/C=C(\c1ccc(SC)cc1)c1ccc2nc(N)n(S(=O)(=O)C(C)C)c2c1
bioavailability [1]: 5%

CC(C)S(=O)(=O)n1c(N)nc2ccc(/C(=N/O)c3ccccc3)cc21 [ENVIROXIME]
Survivors (Human rhinovirus sp. [2]): 0.07%
Survivors (Human rhinovirus sp. [3]): 0.7%
Survivors (Human rhinovirus sp. [4]): 1.9%
Metabolism (Monkey): 80%
Metabolism (Rattus norvegicus [5]): 39%
Survivors (Human rhinovirus sp. [6]): 0.7%
Survivors (rhinovirus B14 [7]): 0.6% and 2.1%
Metabolism (Homo sapiens): 98%
Survivors (Human rhinovirus sp. [8]): 1.1% and 0.03%
Survivors (rhinovirus B14 [9]): 5.5%
Survivors (Human rhinovirus sp. [10]): 1.7%
Metabolism (Canis familiaris): 37%
Survivors (Human rhinovirus sp. [11]): 2%
Metabolism (Mus musculus [12]): 24%
Survivors (Human rhinovirus sp. [13]): 1.5%
Survivors (Human rhinovirus sp. [14]): 1.3%
Survivors (Human rhinovirus sp. [15]): 4.9%
Survivors (rhinovirus B14 [16]): 1.5%

C#C/C=C(\c1ccc(F)cc1)c1ccc2nc(N)n(S(=O)(=O)C(C)C)c2c1
Metabolism (Monkey): 37%
Metabolism (Rattus norvegicus [5]): 29%
bioavailability [1]: 23%
Metabolism (Homo sapiens): 12%
Metabolism (Canis familiaris): 31%
Metabolism (Mus musculus [12]): 13%

C#C/C=C(\c1ccc(OCC)cc1)c1ccc2nc(N)n(S(=O)(=O)C(C)C)c2c1
bioavailability [1]: 4%

C#C/C=C(\c1ccc(OC)cc1)c1ccc2nc(N)n(S(=O)(=O)C(C)C)c2c1
Survivors (Human rhinovirus sp. [2]): 0.05%
Survivors (Human rhinovirus sp. [3]): 2.2%
Survivors (Human rhinovirus sp. [4]): 3.5%
Survivors (Human rhinovirus sp. [6]): 2.3%
bioavailability [1]: 5%
Survivors (Human rhinovirus sp. [10]): 5.6%
Survivors (Human rhinovirus sp. [11]): 4.7%
Survivors (Human rhinovirus sp. [13]): 5%
Survivors (Human rhinovirus sp. [14]): 3.8%
Survivors (Human rhinovirus sp. [15]): 6.8%

C/C=C(\c1ccccc1)c1ccc2nc(N)n(S(=O)(=O)C(C)C)c2c1 [ENVIRADENE]
Metabolism (Monkey): 88%
Plasma concentration (Rhesus monkey [17]): 14 ng/mL
Plasma concentration (Rhesus monkey [17]; tested as the 2H-labelled form): 10 ng/mL
Metabolism (Homo sapiens): 73%
Metabolism (Canis familiaris): 40%
Metabolism (Mus musculus [18]): 36%
Metabolism (Rattus norvegicus [19]): 27%

C#C/C=C(\c1ccc([S+](C)[O-])cc1)c1ccc2nc(N)n(S(=O)(=O)C(C)C)c2c1 (configuration not stated)
bioavailability [1]: 3%

C=C/C=C(\c1ccccc1)c1ccc2nc(N)n(S(=O)(=O)C(C)C)c2c1
Plasma concentration (Rhesus monkey [20]): none detected

C#C/C=C(\c1ccccc1)c1ccc2nc(N)n(S(=O)(=O)C(C)C)c2c1
bioavailability [1]: 9%
Plasma concentration (Rhesus monkey [17]): 70 ng/mL
